Measured values: ChEMBL document CHEMBL4251661, “Capsicodendrin from Cinnamosma fragrans Exhibits Antiproliferative and Cytotoxic Activity in Human Leukemia Cells: Modulation by Glutathione” (J Nat Prod, 2018)
Calls of active or inactive are those of the source. The rule behind the calls is not given here.

How the values were obtained:
[1] = test system: HL-60; experiment: Cytotoxicity against human HL60 cells assessed as cell death at 0.2 to 0.5 uM after 48 hrs in presence of GSH synthesis inhibitor buthionine sulfoximine by trypan blue dye exclusion method; format: functional, cell-based
Procedure, shortened: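 HL-60 cells (RPMI-1640 + 15% FBS, 37 °C, 5% CO2) seeded at 100 000 cells/mL. For line 1, cells were first held 40 h ± BSO 50 μM. They were then exposed to CPCD 0.1–0.5 μM or DMSO for 48 h or 48 and 72 h. Cells were mixed 1:1 with trypan blue and % blue-positive cells counted on a hemocytometer. Mean ± SEM of 3–9 separate-day runs.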

[2] = test system: K562; experiment: Growth inhibition of human K562 cells after 72 hrs in presence of GSH synthesis inhibitor buthionine sulfoximine by Beckman coulter counting method; format: functional, cell-based; details: K562, 72 h
Procedure, shortened: (§1)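 K562 cells in DMEM + 10% FBS, preincubated 40 h with or without BSO 50 μM, then seeded at 100 000 cells/mL. Exposed to CPCD or DMSO at 37 °C, 5% CO2; growth assessed after 48 h per figure legend (72 h per methods). Cell number read on a Coulter counter; IC50 calculated from growth curves. Mean ± SEM of 3–4 separate-day runs.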

[3] = test system: HL-60; experiment: Growth inhibition of human HL60 cells at 0.2 to 0.5 uM after 48 hrs in presence of GSH synthesis inhibitor buthionine sulfoximine by Beckman coulter counting method; format: functional, cell-based
[4] = test system: HL-60; experiment: Induction of reactive oxygen species generation in human HL60 cells at 1 to 5 uM measured at 2 mins interval for 1 hr by DCFH-DA staining-based fluorescence assay; format: functional, cell-based
Procedure, shortened: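 HL-60 cells (1 × 10^6/mL) loaded with DCFH-DA 2 μM in HEPES buffer for 30 min at 37 °C, washed, then treated with vehicle, CPCD 1–5 μM or H2O2 25 μM. Fluorescence read every 2 min up to 1 h, in triplicate wells. Rate expressed as fluorescence units per min.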

[5] = test system: HL-60; experiment: Growth inhibition of human HL60 cells after 72 hrs in presence of GSH synthesis inhibitor buthionine sulfoximine by Beckman coulter counting method; format: functional, cell-based; details: HL-60, 72 h
Procedure, shortened: (§2)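 HL-60 cells in complete RPMI, preincubated 40 h with or without BSO 50 μM, then seeded at 100 000 cells/mL. Treated with CPCD (0.1, 0.2, 0.5 μM) or DMSO (1%) for 72 h at 37 °C, 5% CO2. Cells counted on a Coulter counter; IC50 taken from growth curves. Mean ± SEM of 3–4 separate-day experiments.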

[6] = test system: HL-60; experiment: Induction of apoptosis in human HL60 cells assessed as change in morphology at 0.2 to 0.5 uM after 48 hrs in presence of GSH synthesis inhibitor buthionine sulfoximine by […]; format: functional, cell-based
Procedure, shortened: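 HL-60 cells seeded at 100 000 cells/mL; for line 11, first held 40 h ± BSO 50 μM. Exposed to CPCD 0.1–0.5 μM or 0.1% DMSO for 48 h or 48 and 72 h. Washed pellets stained 20 min in the dark at room temperature with Hoechst 33342 (0.013 mg/mL). Fluorescence microscopy; 100–200 cells scored for apoptotic nuclear morphology.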

[7] = test system: HL-60; experiment: Induction of DNA damage in human HL60 cells assessed as increase in DNA strand breaks at 2 to 5 uM after 1 hr in presence of GSH synthesis inhibitor buthionine sulfoximine by SYBR green dye based comet assay; format: functional, cell-based
Procedure, shortened: (§3)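 HL-60 cells (100 000 cells/mL), ±BSO 50 μM for 40 h, moved into HEPES/glucose/salt buffer pH 7.4. Treated 1 h at 37 °C with CPCD 0.5–5 μM or 0.2% DMSO. Cells embedded in low-melt agarose, lysed, held at pH 13, then electrophoresed 30 min at 21 V/cm. SYBR Gold staining; Olive tail moment scored from ≥100 cells. Mean ± SEM of 5 runs.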

[8] = Displacement of ThioGlo4 from glutathione measured after 8 hrs by fluorescence assay; details: read-out: Kd(app)
Procedure, shortened: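 GSH (5 μM) incubated with CPCD 0.5–100 μM in 1× PBS for 8 h at 37 °C. ThioGlo IV (10 μM) added to diluted aliquots; unreacted GSH quantified by fluorescence, excitation 400 nm, emission 465 nm.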

[9] = test system: HL-60; experiment: Growth inhibition of human HL60 cells after 72 hrs by Beckman coulter counting method; format: functional, cell-based; details: HL-60, 72 h; procedure, shortened: as §2
[10] = test system: K562; experiment: Growth inhibition of human K562 cells after 72 hrs by Beckman coulter counting method; format: functional, cell-based; details: K562, 72 h; procedure, shortened: as §1
[11] = test system: HL-60; experiment: Induction of DNA damage in human HL60 cells assessed as increase in DNA strand breaks at 0.5 to 5 uM after 1 hr by SYBR green dye based comet assay; format: functional, cell-based; procedure, shortened: as §3
[12] = Drug level in DMSO-d6 treated with capsicodendrin at 2 mg measured after 1 hr by 1H-NMR spectra analysis; format: physicochemical

SMILES	Activity [1]	IC50 [2]	growth inhibition (GI) [3]	Activity [4]	IC50 [5]	Activity [6]	Activity [7]	Kd [8]	IC50 [9]	IC50 [10]	Activity [11]	Drug metabolism [12]
CC(=O)O[C@@H]1C=C([C@H]2O[C@@H]3OC(O)C4=C[C@@H](OC(C)=O)[C@H]5C(C)(C)CCC[C@]5(C)[C@]43O2)[C@](O)(C=O)[C@@]2(C)CCCC(C)(C)[C@H]12 (some centres not stated)	Active	180 to 210 nM	Active	inactive	70 to 90 nM	Active	Active	7200 nM	200 to 270 nM	360 to 480 nM	Active	–
CC(=O)O[C@@H]1C=C(C=O)[C@](O)(C=O)[C@@]2(C)CCCC(C)(C)[C@H]12 [CINNAMODIAL]	–	–	–	–	–	–	–	–	–	–	–	Metabolite_Detected
